Test results from BindingDB's records for doi:10.1021/jm100027p (Emory University, 2010).

Tests used:
[1] = target: Glutamate receptor ionotropic, NMDA 1/2C (Rattus norvegicus, UniProt Q00961+P35439); experiment: Antagonist activity at rat recombinant NR1-NR2C receptor expressed in Xenopus oocytes at holding potential of -40mV by two-electrode voltage-clamp electrophysiology
Procedure, shortened: (§1)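 Oocytes expressing rat NR1-1a with NR2A, NR2B, NR2C or NR2D, clamped at −40 mV in Ba2+/HEPES recording solution pH 7.4, 23°C. Current evoked by 100 μM glutamate plus 30 μM glycine. Final DMSO 0.05-0.5%, 5-7 inhibitor concentrations, ≥4 oocytes each. IC50 from Hill fit of normalized mean composite data. […] Some NR2A oocytes given BAPTA-AM or K-BAPTA.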

[2] = target: Glutamate receptor 1 (Rattus norvegicus, UniProt P19490); experiment: Antagonist activity at rat recombinant GLuR1 expressed in Xenopus oocytes assessed as inhibition of glutamate-induced current by two-electrode voltage-clamp electrophysiology
Glutamate receptor 1, sequence (P19490 whole entry, the tested form may be a part): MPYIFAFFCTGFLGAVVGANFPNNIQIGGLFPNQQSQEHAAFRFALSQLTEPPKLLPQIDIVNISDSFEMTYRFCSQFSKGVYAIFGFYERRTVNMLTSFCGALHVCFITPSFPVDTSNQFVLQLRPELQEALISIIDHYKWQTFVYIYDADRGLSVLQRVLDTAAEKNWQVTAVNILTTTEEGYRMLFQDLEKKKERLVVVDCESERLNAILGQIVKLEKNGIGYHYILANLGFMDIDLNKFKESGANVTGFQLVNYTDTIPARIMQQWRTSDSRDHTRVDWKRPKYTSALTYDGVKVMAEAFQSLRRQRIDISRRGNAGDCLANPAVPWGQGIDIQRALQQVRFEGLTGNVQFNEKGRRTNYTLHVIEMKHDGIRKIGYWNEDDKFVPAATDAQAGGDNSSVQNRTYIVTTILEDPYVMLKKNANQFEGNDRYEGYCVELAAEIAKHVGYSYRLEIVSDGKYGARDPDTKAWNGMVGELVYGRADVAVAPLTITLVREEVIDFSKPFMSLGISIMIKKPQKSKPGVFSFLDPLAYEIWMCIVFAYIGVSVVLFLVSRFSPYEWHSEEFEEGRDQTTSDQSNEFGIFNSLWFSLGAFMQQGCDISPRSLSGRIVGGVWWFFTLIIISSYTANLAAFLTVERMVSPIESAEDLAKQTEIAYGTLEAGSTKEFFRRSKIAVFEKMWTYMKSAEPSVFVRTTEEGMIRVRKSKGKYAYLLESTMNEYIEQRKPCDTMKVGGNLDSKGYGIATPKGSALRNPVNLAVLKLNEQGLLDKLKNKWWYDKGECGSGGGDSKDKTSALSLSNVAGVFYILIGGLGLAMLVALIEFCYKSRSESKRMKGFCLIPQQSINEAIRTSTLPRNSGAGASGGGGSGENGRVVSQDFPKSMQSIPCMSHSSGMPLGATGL
Procedure, shortened: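 Two-electrode voltage clamp at −40 mV on Xenopus oocytes expressing rat GluR1, perfused with 90 NaCl, 1.0 KCl, 0.5 BaCl2, 0.005 EDTA, 10 HEPES (mM), pH 7.4, 23°C; activated by 100 μM glutamate. From 20 mM DMSO stocks, 5-7 concentrations, ≥4 oocytes each. Hill fit to mean composite curves normalized to control, minimum usually fixed at 0. Response >75% at 100 μM reported as >300 μM.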

[3] = target: Glutamate receptor ionotropic, NMDA 1/2B (Rattus norvegicus, UniProt Q00960+P35439); experiment: Antagonist activity at rat recombinant NR1-NR2B receptor expressed in Xenopus oocytes at holding potential of -40mV by two-electrode voltage-clamp electrophysiology
Glutamate receptor ionotropic, NMDA 1/2B, sequence (Q00960 whole entry, other chains not shown): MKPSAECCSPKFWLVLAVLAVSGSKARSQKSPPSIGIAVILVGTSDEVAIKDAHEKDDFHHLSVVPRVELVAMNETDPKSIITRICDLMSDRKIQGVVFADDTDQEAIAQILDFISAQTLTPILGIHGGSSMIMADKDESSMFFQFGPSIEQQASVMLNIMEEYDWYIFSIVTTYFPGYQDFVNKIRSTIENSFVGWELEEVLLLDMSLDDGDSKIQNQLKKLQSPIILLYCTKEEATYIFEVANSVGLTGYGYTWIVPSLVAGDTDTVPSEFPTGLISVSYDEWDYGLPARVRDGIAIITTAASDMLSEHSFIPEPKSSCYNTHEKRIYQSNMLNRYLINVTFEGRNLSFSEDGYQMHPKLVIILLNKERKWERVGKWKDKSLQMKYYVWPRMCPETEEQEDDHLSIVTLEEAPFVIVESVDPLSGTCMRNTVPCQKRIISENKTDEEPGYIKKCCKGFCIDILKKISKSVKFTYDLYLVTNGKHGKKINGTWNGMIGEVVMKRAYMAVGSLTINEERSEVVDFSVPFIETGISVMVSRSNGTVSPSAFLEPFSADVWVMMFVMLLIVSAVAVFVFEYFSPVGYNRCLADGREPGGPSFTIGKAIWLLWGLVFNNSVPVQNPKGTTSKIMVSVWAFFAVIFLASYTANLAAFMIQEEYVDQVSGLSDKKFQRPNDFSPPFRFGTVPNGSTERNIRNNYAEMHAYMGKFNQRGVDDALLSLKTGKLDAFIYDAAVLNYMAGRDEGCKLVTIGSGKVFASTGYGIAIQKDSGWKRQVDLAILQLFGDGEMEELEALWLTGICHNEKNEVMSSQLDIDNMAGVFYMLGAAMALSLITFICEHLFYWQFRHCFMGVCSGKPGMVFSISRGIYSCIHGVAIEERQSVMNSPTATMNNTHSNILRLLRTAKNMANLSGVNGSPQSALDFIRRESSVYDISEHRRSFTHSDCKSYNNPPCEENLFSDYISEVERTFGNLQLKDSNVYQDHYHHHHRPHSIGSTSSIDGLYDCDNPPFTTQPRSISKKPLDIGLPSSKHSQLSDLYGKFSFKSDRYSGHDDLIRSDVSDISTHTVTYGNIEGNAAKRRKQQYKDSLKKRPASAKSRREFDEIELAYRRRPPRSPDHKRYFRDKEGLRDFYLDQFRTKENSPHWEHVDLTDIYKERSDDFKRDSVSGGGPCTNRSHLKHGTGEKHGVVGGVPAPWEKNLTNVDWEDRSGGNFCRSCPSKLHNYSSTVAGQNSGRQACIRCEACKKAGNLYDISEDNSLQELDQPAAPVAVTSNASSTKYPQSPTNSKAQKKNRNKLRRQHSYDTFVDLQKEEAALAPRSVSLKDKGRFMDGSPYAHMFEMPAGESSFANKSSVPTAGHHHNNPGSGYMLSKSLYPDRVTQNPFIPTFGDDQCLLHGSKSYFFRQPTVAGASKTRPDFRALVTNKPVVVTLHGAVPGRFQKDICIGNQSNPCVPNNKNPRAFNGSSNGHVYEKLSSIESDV
Procedure, shortened: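 Oocytes expressed rat NR1-1a/NR2B and were held at −40 mV, 23°C, pH 7.4 HEPES-buffered saline. Currents were activated by 100 μM glutamate plus 30 μM glycine. 5-7 inhibitor concentrations were tested, ≥4 oocytes each, normalized to control. IC50 came from Hill fits, minimum fixed at 0 unless indicated. Responses >75% of control at 100 μM were reported as >300 μM.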

[4] = target: Glutamate receptor ionotropic, NMDA 1/2A (Rattus norvegicus, UniProt Q00959+P35439); experiment: Antagonist activity at rat recombinant NR1-NR2A receptor expressed in Xenopus oocytes at holding potential of -40mV by two-electrode voltage-clamp electrophysiology; procedure, shortened: as §1
Glutamate receptor ionotropic, NMDA 1/2A, sequence (Q00959 whole entry, other chains not shown): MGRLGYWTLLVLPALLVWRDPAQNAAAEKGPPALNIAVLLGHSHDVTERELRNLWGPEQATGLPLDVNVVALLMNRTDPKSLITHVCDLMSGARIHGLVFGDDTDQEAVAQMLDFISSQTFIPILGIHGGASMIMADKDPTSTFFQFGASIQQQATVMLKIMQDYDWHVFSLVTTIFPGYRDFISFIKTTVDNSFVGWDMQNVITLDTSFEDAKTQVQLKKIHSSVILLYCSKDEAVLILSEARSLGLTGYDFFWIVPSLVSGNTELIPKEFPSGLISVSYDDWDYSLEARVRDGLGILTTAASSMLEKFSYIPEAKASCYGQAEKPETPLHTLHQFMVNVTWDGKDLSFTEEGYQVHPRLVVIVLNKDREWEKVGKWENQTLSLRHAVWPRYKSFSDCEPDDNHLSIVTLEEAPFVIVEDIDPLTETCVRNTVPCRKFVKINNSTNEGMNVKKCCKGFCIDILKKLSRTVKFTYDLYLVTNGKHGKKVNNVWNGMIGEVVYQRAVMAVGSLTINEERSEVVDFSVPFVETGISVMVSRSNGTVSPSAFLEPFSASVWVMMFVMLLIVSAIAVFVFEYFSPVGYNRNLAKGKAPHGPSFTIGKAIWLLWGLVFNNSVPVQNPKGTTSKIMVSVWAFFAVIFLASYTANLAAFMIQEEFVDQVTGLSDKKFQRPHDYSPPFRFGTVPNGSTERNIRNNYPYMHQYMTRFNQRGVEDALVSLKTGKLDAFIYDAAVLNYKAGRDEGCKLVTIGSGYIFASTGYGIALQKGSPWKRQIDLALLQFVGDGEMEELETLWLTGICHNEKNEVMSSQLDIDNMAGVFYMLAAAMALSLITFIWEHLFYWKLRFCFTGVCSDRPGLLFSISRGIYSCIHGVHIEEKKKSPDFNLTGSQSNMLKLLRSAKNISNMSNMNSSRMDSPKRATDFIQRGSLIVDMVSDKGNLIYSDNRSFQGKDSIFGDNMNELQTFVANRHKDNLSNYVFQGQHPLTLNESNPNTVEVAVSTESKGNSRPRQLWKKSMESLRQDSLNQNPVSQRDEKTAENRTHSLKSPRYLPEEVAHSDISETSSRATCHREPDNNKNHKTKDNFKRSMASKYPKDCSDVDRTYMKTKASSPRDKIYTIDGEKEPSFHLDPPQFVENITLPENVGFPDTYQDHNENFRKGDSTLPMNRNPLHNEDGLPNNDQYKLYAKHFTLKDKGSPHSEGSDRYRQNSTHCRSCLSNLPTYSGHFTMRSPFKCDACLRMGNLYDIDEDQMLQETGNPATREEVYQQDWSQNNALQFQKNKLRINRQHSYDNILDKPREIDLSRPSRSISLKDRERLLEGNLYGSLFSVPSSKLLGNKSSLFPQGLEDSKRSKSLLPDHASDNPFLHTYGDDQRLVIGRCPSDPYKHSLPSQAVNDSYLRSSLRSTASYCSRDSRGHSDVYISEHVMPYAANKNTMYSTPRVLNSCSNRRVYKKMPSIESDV

Glutamate receptor ionotropic, NMDA 1/2C, sequence (Q00961 whole entry, other chains not shown): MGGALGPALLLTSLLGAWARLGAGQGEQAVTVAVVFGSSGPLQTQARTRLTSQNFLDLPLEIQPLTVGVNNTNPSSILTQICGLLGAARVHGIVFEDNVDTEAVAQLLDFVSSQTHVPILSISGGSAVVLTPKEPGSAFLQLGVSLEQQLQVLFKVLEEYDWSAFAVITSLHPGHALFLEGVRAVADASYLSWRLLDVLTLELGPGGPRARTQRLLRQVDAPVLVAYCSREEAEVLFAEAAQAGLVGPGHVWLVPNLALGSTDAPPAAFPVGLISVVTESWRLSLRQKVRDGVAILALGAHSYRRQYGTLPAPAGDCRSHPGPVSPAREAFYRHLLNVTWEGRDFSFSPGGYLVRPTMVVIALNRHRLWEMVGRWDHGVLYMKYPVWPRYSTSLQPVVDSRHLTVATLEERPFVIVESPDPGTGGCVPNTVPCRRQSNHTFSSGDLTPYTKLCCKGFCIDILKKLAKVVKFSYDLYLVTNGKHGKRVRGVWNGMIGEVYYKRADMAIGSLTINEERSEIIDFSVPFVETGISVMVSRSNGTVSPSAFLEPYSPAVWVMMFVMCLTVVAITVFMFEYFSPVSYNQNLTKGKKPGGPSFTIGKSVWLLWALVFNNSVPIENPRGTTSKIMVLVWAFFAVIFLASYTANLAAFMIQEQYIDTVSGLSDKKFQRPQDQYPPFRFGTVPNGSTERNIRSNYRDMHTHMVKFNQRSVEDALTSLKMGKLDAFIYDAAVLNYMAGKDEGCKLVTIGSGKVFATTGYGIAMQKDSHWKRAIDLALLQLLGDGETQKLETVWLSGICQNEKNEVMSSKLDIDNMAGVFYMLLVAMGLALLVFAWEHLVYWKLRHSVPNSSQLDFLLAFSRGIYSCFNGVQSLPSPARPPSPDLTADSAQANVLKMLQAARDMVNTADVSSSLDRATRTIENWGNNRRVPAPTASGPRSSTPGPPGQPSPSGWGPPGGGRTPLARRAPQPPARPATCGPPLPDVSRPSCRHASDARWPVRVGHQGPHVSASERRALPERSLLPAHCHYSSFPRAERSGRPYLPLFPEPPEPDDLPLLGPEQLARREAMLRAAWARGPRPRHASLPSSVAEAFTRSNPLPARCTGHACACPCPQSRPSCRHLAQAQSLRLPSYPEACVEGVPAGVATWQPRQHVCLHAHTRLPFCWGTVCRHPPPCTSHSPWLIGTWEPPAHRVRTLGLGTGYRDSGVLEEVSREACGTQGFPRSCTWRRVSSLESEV

With `O=C(O)c1ccc(-n2c(/C=C/c3cccc([N+](=O)[O-])c3)nc3ccc(Cl)cc3c2=O)cc1` [(E)-4-(6-Chloro-2-(3-nitrostyryl)-4-oxoquinazolin-3(4H)-yl)-benzoic Acid] the IC50 [1] was 2 µM, the IC50 [2] was 7 µM and the IC50 [3] was 13 µM. The IC50 [4] was 16 µM.
